From paper PMC6282584 (Chemmedchem, 2018)

Experiments:
PR [1] = molecular target: T1, PR (Rattus norvegicus, UniProt Q63449); test: Termination of early pregnancy in rats; assay type: in vivo; conditions: p.o., n=6
T1 sequence (Q63449 1-923): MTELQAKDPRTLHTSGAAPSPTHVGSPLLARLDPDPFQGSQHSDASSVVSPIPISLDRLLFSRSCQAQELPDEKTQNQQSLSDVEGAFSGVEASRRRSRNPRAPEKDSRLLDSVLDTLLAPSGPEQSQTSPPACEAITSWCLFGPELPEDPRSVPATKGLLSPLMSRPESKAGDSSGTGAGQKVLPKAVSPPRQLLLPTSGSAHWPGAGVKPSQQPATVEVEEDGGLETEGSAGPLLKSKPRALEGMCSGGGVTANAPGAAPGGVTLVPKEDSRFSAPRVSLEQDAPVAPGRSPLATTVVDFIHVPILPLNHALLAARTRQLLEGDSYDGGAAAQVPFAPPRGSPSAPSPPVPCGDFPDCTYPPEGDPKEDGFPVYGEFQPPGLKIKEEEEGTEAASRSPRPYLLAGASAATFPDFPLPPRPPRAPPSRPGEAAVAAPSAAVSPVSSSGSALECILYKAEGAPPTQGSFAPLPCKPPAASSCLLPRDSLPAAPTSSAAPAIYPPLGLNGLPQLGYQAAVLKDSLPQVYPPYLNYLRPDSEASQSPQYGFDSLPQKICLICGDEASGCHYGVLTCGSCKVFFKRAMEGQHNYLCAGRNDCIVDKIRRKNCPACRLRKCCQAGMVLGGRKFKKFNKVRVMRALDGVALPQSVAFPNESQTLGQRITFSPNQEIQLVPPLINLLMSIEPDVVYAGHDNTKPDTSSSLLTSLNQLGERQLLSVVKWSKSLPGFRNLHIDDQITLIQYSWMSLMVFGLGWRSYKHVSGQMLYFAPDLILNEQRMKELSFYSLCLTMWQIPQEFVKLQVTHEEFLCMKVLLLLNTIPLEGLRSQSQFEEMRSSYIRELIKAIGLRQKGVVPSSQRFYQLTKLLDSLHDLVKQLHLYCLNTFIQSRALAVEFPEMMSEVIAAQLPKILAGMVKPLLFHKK
Procedure, shortened: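 Wistar rats (100–230 g) were randomized on Days 5–7 post-coitum (n=6 per group). They received test compound at several doses s.c. or p.o., or vehicle (benzyl benzoate/castor oil 1+4 v/v, or 85 mg polyoxyethylene-(50)-stearate in 100 mL 0.9 % NaCl). Autopsy was on Day 9. Full efficacy meant all animals lacked implantation sites or had only regressed or hemorrhagic sites.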

PR [2] = molecular target: T2, PR (Oryctolagus cuniculus, UniProt P06186); test: Endometrial transformation in rabbits; assay type: in vivo, rabbit; conditions: p.o., with progesterone, McPhail index 1 or 1.5
T2 sequence (P06186 1-930): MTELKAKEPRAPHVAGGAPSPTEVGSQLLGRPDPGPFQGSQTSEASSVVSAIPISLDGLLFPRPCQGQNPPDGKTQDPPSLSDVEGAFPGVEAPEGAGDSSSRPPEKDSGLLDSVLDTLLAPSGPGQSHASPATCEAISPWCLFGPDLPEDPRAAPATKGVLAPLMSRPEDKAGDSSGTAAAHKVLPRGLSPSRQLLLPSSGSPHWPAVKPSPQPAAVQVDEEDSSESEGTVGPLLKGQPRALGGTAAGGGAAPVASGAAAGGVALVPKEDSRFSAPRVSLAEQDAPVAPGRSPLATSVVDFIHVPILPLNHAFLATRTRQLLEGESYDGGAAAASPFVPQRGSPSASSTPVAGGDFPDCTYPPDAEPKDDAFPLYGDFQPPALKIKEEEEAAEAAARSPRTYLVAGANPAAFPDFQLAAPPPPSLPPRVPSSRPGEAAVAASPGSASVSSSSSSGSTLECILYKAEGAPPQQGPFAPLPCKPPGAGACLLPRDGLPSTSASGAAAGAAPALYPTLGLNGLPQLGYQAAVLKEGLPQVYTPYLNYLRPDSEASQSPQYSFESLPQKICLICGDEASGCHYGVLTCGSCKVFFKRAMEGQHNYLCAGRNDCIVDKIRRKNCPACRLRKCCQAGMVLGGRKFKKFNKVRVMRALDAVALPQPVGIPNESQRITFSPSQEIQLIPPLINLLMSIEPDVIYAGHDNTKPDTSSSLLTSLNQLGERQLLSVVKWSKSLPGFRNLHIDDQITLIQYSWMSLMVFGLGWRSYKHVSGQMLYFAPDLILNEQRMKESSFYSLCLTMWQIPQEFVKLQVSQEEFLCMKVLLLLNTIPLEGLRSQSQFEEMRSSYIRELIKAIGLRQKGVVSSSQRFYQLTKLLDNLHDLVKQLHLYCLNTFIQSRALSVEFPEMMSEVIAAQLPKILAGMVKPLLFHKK
Procedure, shortened: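 Juvenile New Zealand white rabbits (35–42 days old, 900–1300 g) were primed with 17β-estradiol, […] s.c., on Days 1–4. For the antagonist test, animals were randomized (n=4) on Days 7–10 to 0.2 mg kg−1 day−1 progesterone s.c. plus test compound p.o. Autopsy was on Day 11. Glandular differentiation was scored by light microscopy as McPhail index 1–4. Full efficacy meant every animal in the group scored 1 or 1.5.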

[3] = Determination of lonaprisan and its metabolites in human serum; assay type: in vivo; conditions: single oral 200 mg lonaprisan
Procedure, shortened: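 Serum was sampled from volunteers after a single oral dose of the parent steroid. Concentration–time profiles of the parent and three metabolites were measured by LC–MS/MS with external calibration against authentic reference compounds. PK parameters were then calculated. Each metabolite AUC(0–∞) was expressed as % of parent AUC and as a share of the summed AUC of drug-related compounds.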

With `CC(=O)c1ccc([C@H]2C[C@@]3(C)[C@@H](CC[C@@]3(O)C(F)(F)C(F)(F)F)[C@@H]3CCC4=CC(=O)CCC4=C32)cc1` [lonaprisan] the “Dose of full efficacy, termination of early pregnancy in rats” value (PR [1]) was 0.5 mg/kg, the “Dose of full efficacy, endometrial transformation in rabbits” value (PR [2]) was 1.0 mg/kg and the “Relative contribution to sum of AUC of drug-related compounds” value [3] was 6%.
